Common to all, as to type: functional, organism-based
The subject of assay [1] is Plasmodium falciparum. In words: Antimalarial activity against Plasmodium falciparum Dd2. The procedure, abridged:
(§1)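 P. falciparum clones kept in modified candle jars; triplicate wells holding 100 µl culture (2% hematocrit, 1% parasitemia) plus 100 µl drug dilution or control. Growth read by tritiated hypoxanthine incorporation, media and vehicle controls on each plate. Experiments repeated at least twice; EC50 derived from pooled data of all experiments.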

For assay [2], the system named is Plasmodium falciparum. In words: Antimalarial activity against Plasmodium falciparum D10. The procedure, abridged: as §1
Assay [3] has as its system Plasmodium falciparum. Briefly: Antimalarial activity against Plasmodium falciparum FAC8. A digest of the protocol: as §1

Broadly, the EC50 is the concentration that produces a half-maximal response. High values mean a less potent agent, low ones a more potent agent.

Calls of active or inactive are those of the source. The calls are words filed in the database; no cut-off is given here.

With `CCN(CC)CCCC(C)Nc1ccnc2cc(Cl)ccc12` (stereo not drawn) [CHLOROQUINE], in assay [1], a half-maximal response (EC50) required 55 nM.

As to `CC(C)C[C@H](NC(=O)[C@H]1O[C@@H]1C(=O)O)C(=O)NCCCCN=C(N)N` [E-64], in assay [1], the EC50 came out at 2900 nM.

Turning to `O[C@@H](c1cc(C(F)(F)F)nc2c(C(F)(F)F)cccc12)[C@H]1CCCCN1` [MEFLOQUINE], the EC50 in assay [2] came out at 64 nM; in assay [3], 23 nM; in assay [1], 60 nM.

In turn, `CC(C)CC(=O)N[C@H](C(=O)N[C@H](C(=O)N[C@@H](CC(C)C)[C@@H](O)CC(=O)N[C@@H](C)C(=O)N[C@@H](CC(C)C)[C@@H](O)CC(=O)O)C(C)C)C(C)C` [PEPSTATIN] gave an EC50 in assay [2] of 14000 nM. For the same molecule, the result in assay [1] was inactive.

On to `CC(C)c1nc(CN(C)C(=O)N[C@H](C(=O)N[C@@H](Cc2ccccc2)C[C@H](O)[C@H](Cc2ccccc2)NC(=O)OCc2cncs2)C(C)C)cs1` [RITONAVIR], for which the EC50 came to 1100 nM in assay [2], 7000 nM in assay [3] and 850 nM in assay [1].

In the case of `CC(C)(C)NC(=O)[C@@H]1C[C@@H]2CCCC[C@@H]2CN1C[C@@H](O)[C@H](Cc1ccccc1)NC(=O)[C@H](CC(N)=O)NC(=O)c1ccc2ccccc2n1` [SAQUINAVIR], the figures for the EC50 in assay [2] and in assay [1] were 5500 nM and 960 nM, respectively.

In assay [1], `CC(C)C[C@H](NC(=O)[C@@H](O)[C@H](N)Cc1ccccc1)C(=O)O` [UBENIMEX] registered a concentration for a half-maximal effect (EC50) of 5100 nM.
